Experimental data gathered from unrelated publications.
Organism: Leishmania major
Read-out: parasite growth
Setting: promastigote

Structure (SMILES) | assay | conditions | measurement | value
CC(=O)Oc1ccc(-c2oc3cc(OC(C)=O)cc(O)c3c(=O)c2OC(C)=O)cc1 |  | 48 h | IC50 | 14.9 µM
CCCCCCCCCc1cn(CCN2CCN(C(=O)c3c(C)nc4ccc(Cl)cn34)CC2)nn1 | resazurin | 72 h | IC50 | 62 µM
C[C@@H]1[C@H](O)[C@@H](C)/C=C/C=C/C=C/C=C/C=C/C=C/C=C/[C@H](O[C@@H]2O[C@H](C)[C@@H](O)[C@H](N)[C@@H]2O)C[C@@H]2O[C@](O)(C[C@@H](O)C[C@@H](O)[C@H](O)CC[C@@H](O)C[C@@H](O)CC(=O)O[C@H]1C)C[C@H](O)[C@H]2C(=O)O |  |  | IC50 | 0.83 µM
O=S(=O)(c1ccc(-c2ccc3ncnc(Nc4ccc(OCc5ccccc5)c(Cl)c4)c3c2)cc1)N1CCOCC1 | resazurin |  | EC50 | 0.47 µM
Cc1nc2ccc(Cl)cn2c1C(=O)N1CCN(Cc2cn(-c3cccc(Cl)c3)nn2)CC1 | resazurin | 72 h | IC50 | 47.1 µM
C[C@@H]1[C@H](O)[C@@H](C)/C=C/C=C/C=C/C=C/C=C/C=C/C=C/[C@H](O[C@@H]2O[C@H](C)[C@@H](O)[C@H](N)[C@@H]2O)C[C@@H]2O[C@](O)(C[C@@H](O)C[C@@H](O)[C@H](O)CC[C@@H](O)C[C@@H](O)CC(=O)O[C@H]1C)C[C@H](O)[C@H]2C(=O)O |  | 24 h | IC50 | 0.243 µM
C[C@@H]1[C@H](O)[C@@H](C)/C=C/C=C/C=C/C=C/C=C/C=C/C=C/[C@H](O[C@@H]2O[C@H](C)[C@@H](O)[C@H](N)[C@@H]2O)C[C@@H]2O[C@](O)(C[C@@H](O)C[C@@H](O)[C@H](O)CC[C@@H](O)C[C@@H](O)CC(=O)O[C@H]1C)C[C@H](O)[C@H]2C(=O)O |  | 48 h | IC50 | 3.68 µM
CCCc1cn(CCN2CCN(C(=O)c3c(C)nc4ccc(Cl)cn34)CC2)nn1 | resazurin | 72 h | IC50 | 475 µM
CC1(C)OB(CC2c3ccccc3C(=O)N2C2CCCCC2)OC1(C)C (stereo not drawn) |  |  | IC50 | 11.5 µM
